From PubChem
This is a sample that favours compounds with a hit; in the whole collection about 2.6% have one here.
SENP8 block-1 – SENP8 protease inhibition; actives 1.2% (n = 330,000); inhibition, % at 10 µM; purified SENP8, Z-RLRGG-aminoluciferin cleavage, luminescence; AID 2540; in the data active = inhibition above about 50%
SENP8 block-2 – blocks human SENP8 cleavage of Nedd8 substrate. Q96LD8. recombinant SENP8, Nedd8 substrate fluorescence. inhibition, % at 20 µM. actives 0.64% (n = 360,000); in the data active = inhibition mostly above about 40%, no sharp cut-off; inactive = mostly below about 27%
SENP7 inh – blocks the human protease SENP7. actives 1.5% (n = 330,000). inhibition, % at 5 µM. Q9BQF6. recombinant SENP7, Z-RLRGG-aminoluciferin luminescence, 40 min;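 active = inhibition above about 50% at the single test dose, limit read from the data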;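 note: plate controls were DMSO with enzyme for no effect and no enzyme buffer wells for full effect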
SENP1 inh – blocks the human SENP1 SUMO protease catalytic domain | Q9P0U3 | recombinant SENP1 catalytic domain, CyPet-SUMO1-YPet FRET cleavage | inhibition, % at 10 µM | actives 0.21% (n = 360,000) | AID 624204;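 active = inhibition at least 30% at 10 µM, raw YFP signal under a set limit, fluorescence ratio 0.5 to 1.5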;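 note: 0% = enzyme with DMSO and 100% = no enzyme wells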
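Compound: 10 µM single point, 0.5% DMSO; Test system: hSENP1 catalytic domain, recombinant; Timing: 50 min reaction at room temperature; Technique: FRET, CFP and YFP emission; Control set: no-enzyme wells low, DMSO-plus-enzyme wells high control.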
SENP6 block – blocks the human protease SENP6 | inhibition, % at 10 µM | actives 1.8% (n = 330,000) | Q9GZR1 | Recombinant SENP6 catalytic domain, aminoluciferin luminescence;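 active = inhibition above about 50% at the single tested dose, limit read from the data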;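 note: plate controls were DMSO wells with enzyme for no effect and DMSO wells lacking enzyme for full effect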
Target sequence (Q9GZR1 628-1112 limits assumed): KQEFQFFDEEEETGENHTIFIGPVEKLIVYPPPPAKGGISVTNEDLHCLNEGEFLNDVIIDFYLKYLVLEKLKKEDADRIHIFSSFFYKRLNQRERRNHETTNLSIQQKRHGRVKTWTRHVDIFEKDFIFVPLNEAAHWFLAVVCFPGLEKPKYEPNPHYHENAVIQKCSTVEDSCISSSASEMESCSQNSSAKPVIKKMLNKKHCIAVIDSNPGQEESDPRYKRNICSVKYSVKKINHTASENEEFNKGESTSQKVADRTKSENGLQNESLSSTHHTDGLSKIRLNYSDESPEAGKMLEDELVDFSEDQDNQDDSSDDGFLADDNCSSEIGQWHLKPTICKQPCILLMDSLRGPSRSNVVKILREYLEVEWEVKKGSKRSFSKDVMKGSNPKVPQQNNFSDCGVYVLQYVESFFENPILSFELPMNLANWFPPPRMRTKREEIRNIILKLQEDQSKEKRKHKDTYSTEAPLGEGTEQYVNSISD
Platelet DG rel – platelet dense granule release activity | human platelet-rich plasma, SFLLRN dense granule ATP release, luminescence | inhibition, %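 (compounds screened at 7.5 µM in platelet-rich plasma)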 | actives 0.22% (n = 300,000) | AID 1663;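 active = mean replicate score, as percent of positive control, at or above 50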
SENP8 conf – human SENP8 inhibition, confirmed | shares compounds with SENP7 inh | Recombinant SENP8, Z-RLRGG-aminoluciferin luminescence, 60 min | inhibition, % at 12.5 µM | actives 40% (n = 6,200) | AID 488912;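 active = mean inhibition across replicates above about 50%, limit read from the data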
SENP6 confirm – confirmation of human SENP6 protease inhibitors; actives 58% (n = 6,200); recombinant SENP6, Z-RLRGG-aminoluciferin luminescence; shares compounds with SENP7 inh; AID 488915; inhibition, % at 12.5 µM
SENP7 confirm – confirmation of human SENP7 protease inhibitors; shares compounds with SENP7 inh; recombinant SENP7, Z-RLRGG-aminoluciferin luminescence, 40 min; inhibition, % at 12.5 µM; actives 69% (n = 6,200); AID 488917
Casp3 select – selectivity test for SENP inhibitors: human caspase-3 inhibition; shares compounds with SENP7 inh; purified caspase-3, Z-DEVD-aminoluciferin luminescence, 60 min; inhibition, % at 12.5 µM; actives 60% (n = 6,200);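 active = mean inhibition above about 50%, limit read from the data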;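 note: plate controls were enzyme with DMSO for no effect and wells without caspase-3 for full effect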
Target sequence (P42574 28-227 limits assumed): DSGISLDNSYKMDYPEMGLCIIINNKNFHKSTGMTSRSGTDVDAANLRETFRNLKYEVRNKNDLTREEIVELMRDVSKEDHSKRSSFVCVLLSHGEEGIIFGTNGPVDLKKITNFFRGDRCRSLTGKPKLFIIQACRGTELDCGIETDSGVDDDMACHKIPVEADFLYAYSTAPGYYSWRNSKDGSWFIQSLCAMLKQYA
Luc interf – interferes with luciferase luminescence in SENP counter-screen. shares compounds with SENP7 inh. Pre-incubated SENP8/Z-RLRGG-aminoluciferin, luciferase luminescence interference. inhibition, % at 12.5 µM. actives 39% (n = 6,200). AID 488919;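 active = mean inhibition above about 50% when retested at one dose, limit read from the data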;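 note: plate controls were DMSO wells with completed reaction for no effect and substrate without enzyme for full effect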
* = called active by the depositor; i = inactive; / = no result given.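 Rule for the calls, unless noted: active = mean inhibition above about 50% in the one-dose retest (limit read from the data); inactive = the rest.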

SMILES	SENP8 block-1	SENP8 block-2	SENP7 inh	SENP1 inh	SENP6 block	Platelet DG rel	SENP8 conf	SENP6 confirm	SENP7 confirm	Casp3 select	Luc interf
CCOC(=O)c1cc2ccccc2n1C1CCN(C)CC1	/	-4.0	/	0.1	/	/	/	/	/	/	/
COc1cc(/C=N/NC(=S)Nc2cccc(C(=O)O)c2)ccc1O	-3.0	-135.8	5.6	-1.7	14.8	26.9	/	/	/	/	/
CCCN(CCC)Cc1cc(=O)oc2cc(C)c(C)cc12	/	-19.0	/	-4.2	/	/	/	/	/	/	/
Cc1cccc(NC(=O)c2onc3c2CCCC3)c1C	24.1	10.6	25.1	0.3	49.1	4.0	/	/	/	/	/
O=c1oc2ccccc2n1CCn1c2ccccc2c2nc3ccccc3nc21	-6.1	-371.8	-11.8	-26.6	-30.2	31.9	/	/	/	/	/
NS(=O)(=O)c1cc(C(=O)OCC(=O)Nc2ccc(N3CCCCC3)cc2)ccc1Cl	-1.6	23.5	3.7	3.5	-2.9	-0.5	/	/	/	/	/
O=C1c2ccccc2C(=O)N1CCOc1ccccc1	18.1	10.7	46.8	0.8	60.1*	0.0	39.6	35.5	73.2*	59.3*	52.0*
CN(C)c1ccc(N=Nc2nccs2)cc1	/	36.9	/	2.0	/	/	/	/	/	/	/
COc1ccc(CN=C2Nc3ccccc3CS2)cc1	79.5*	6.1	84.6*	2.4	91.9*	0.4	86.3*	86.5*	96.7*	81.3*	87.5*
O=C(CCCN1C(=O)/C(=C/c2ccc3c(c2)OCO3)SC1=S)Nc1ccc(C(=O)O)cc1	85.8*	29.3	78.1*	8.3	92.6*	0.5	-13.4	3.4	13.6	16.4	16.3
N/C(=N\OCc1ccccc1)c1nonc1N	55.3*	22.4	68.5*	0.5	61.1*	32.7	61.8*	60.7*	89.0*	83.4*	71.6*
COc1cccc(NC(=O)CN(C)C(=O)CSCC(=O)Nc2ccc(C)cc2)c1	9.0	1.7	9.3	1.6	-1.9	/	/	/	/	/	/
CN(Cc1cc([N+](=O)[O-])c2cccnc2c1O)C1CCCCC1	11.1	/	15.4	/	25.4	15.0	/	/	/	/	/
Cc1cccc(NC(=S)Nc2cccc3ccccc23)c1	89.0*	-401.4	46.4	-17.8	91.2*	0.4	-5.6	-3.0	-7.7	6.0	6.8
CC(=O)c1ccc(N=Nc2ccc(N(C)C)cc2)cc1	74.8*	37.1	92.8*	2.4	54.4*	26.4	16.1	24.7	16.1	52.8*	13.2
COC(=O)C1=CN(c2ccc3c(c2)OCO3)C(N)=C(C#N)C1c1cccc(F)c1 (stereo not given)	/	-71.2	/	2.0	/	/	/	/	/	/	/
CCOC(=O)c1sc2nc(C)cc(C)c2c1N	-4.1	-288.6	-1.0	-27.2	-8.9	2.5	/	/	/	/	/
Cc1ccc(O)c(NC(=O)c2noc3c2CCc2ccccc2-3)c1	16.1	1.5	66.1*	4.9	6.6	13.3	-31.1	-16.6	-4.9	0.1	-8.2
COc1cc(C(=O)Nc2nc3ccccc3[nH]2)cc(OC)c1OC	2.1	-1.7	3.9	0.3	-9.1	-1.5	/	/	/	/	/
Oc1[nH]c2ccccc2c1C=Nc1ccc2c(c1)OCO2	75.6*	-5.1	1.1	-84.9	86.3*	-0.1	66.9*	88.0*	99.4*	83.1*	27.0
CSc1ccc(/C=N/Nc2cccc(C(=O)O)c2)cc1	/	-110.3	/	-7.4	/	/	/	/	/	/	/
CCCS(=O)(=O)c1cnc(C2COc3ccccc3O2)nc1N (stereo not given)	87.4*	12.8	94.3*	2.1	92.6*	66.4*	81.9*	91.9*	99.9*	95.8*	17.2
NC1=NC(=Nc2cccc(S(N)(=O)=O)c2)c2ccccc21	2.3	18.7	-2.9	3.6	-0.4	17.8	/	/	/	/	/
CN(CC(=O)NNC(=O)Cc1ccccc1F)S(=O)(=O)c1ccc(Cl)cc1	-3.2	21.3	-0.9	0.2	-1.3	8.2	/	/	/	/	/
CCOc1ccc(-c2nnc(-c3cccs3)o2)cc1	73.2*	-284.3	85.4*	3.9	48.2	6.0	38.0	61.9*	60.4*	72.4*	22.2
SMILES	SENP8 block-1	SENP8 block-2	SENP7 inh	SENP1 inh	SENP6 block	Platelet DG rel	SENP8 conf	SENP6 confirm	SENP7 confirm	Casp3 select	Luc interf
COc1ccc(-c2cc(C(=O)N3CCOCC3)no2)cc1	41.7	9.0	54.6*	2.0	50.9*	0.7	54.4*	51.8*	83.2*	79.3*	53.3*
COc1ccc(C(=O)Nc2ccc3ccccc3n2)c(OC)c1OC	66.4*	-37.1	86.3*	1.3	82.4*	2.2	58.0*	46.5	56.7*	45.0	5.3
O=C(CCCN1C(=O)/C(=C/c2ccccc2Cl)SC1=S)NCCCN1CCOCC1	21.7	22.4	20.5	1.2	52.3*	-6.2	50.3*	44.2	64.6*	29.6	40.1
COc1ccccc1CCC(=O)Nc1ccc2c(c1)c(=O)n(C)n2Cc1cccc(C(F)(F)F)c1	/	i	/	19.2	/	/	/	/	/	/	/
O=C1c2ccccc2C(=O)C1c1nccc2ccccc12	58.7*	34.1	95.6*	-13.5	97.4*	9.4	87.4*	81.2*	98.3*	91.5*	29.1
Cc1cccc(NC(=O)Nc2cccc3ccccc23)c1	-0.7	-117.0	-5.4	1.8	-7.5	-7.5	/	/	/	/	/
Cn1ccc(C(=O)Nc2ccc(Br)cc2Br)n1	37.5	12.2	39.3	-1.3	66.3*	-5.7	43.3	44.5	65.1*	54.2*	20.5
O=C(CCCN1C(=O)/C(=C/c2ccccc2Cl)SC1=S)N1CCCC1	84.0*	22.3	68.3*	2.9	73.8*	-4.8	84.6*	84.0*	87.7*	61.3*	28.2
O=[N+]([O-])c1cccc(NN=Nc2ccccc2)c1	70.0*	25.4	69.0*	3.2	63.8*	1.8	71.1*	68.7*	88.5*	35.5	67.2*
Cn1c(C(=O)Nc2ccccc2)cc2sccc21	16.8	9.3	38.1	-13.6	53.3*	0.1	34.2	33.3	67.7*	35.9	54.3*
